Assay [1] has as its target T1, Interleukin-1 receptor-associated kinase 4 (Homo sapiens) (UniProt Q9NWZ3).
T1 sequence (whole entry): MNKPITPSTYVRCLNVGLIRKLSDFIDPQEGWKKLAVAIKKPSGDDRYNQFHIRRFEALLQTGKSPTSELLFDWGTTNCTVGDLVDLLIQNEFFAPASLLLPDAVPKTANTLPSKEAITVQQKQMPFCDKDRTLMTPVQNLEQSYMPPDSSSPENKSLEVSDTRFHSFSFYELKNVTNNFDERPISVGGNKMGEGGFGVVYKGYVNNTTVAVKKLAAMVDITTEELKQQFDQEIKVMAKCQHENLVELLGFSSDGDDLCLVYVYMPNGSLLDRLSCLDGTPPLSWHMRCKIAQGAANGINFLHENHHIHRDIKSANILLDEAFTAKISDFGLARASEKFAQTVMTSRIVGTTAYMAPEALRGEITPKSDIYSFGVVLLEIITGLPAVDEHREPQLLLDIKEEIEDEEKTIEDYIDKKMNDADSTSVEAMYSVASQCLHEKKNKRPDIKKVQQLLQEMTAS
Nature of the assay: Inhibition of IRAK4 at 1 uM. The essentials: (§1)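 Single-point profiling in a panel of 108 kinases. Each selected inhibitor was tested at two concentrations, 0.1 and 1.0 micromolar. Values are reported as inhibition at each concentration.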

For assay [2], the target named is Mast/stem cell growth factor receptor Kit (Homo sapiens) (UniProt P10721). Briefly: Inhibition of c-Kit at 1 uM; values are per cent of control.
Chain of Mast/stem cell growth factor receptor Kit (Homo sapiens) (P10721 whole entry): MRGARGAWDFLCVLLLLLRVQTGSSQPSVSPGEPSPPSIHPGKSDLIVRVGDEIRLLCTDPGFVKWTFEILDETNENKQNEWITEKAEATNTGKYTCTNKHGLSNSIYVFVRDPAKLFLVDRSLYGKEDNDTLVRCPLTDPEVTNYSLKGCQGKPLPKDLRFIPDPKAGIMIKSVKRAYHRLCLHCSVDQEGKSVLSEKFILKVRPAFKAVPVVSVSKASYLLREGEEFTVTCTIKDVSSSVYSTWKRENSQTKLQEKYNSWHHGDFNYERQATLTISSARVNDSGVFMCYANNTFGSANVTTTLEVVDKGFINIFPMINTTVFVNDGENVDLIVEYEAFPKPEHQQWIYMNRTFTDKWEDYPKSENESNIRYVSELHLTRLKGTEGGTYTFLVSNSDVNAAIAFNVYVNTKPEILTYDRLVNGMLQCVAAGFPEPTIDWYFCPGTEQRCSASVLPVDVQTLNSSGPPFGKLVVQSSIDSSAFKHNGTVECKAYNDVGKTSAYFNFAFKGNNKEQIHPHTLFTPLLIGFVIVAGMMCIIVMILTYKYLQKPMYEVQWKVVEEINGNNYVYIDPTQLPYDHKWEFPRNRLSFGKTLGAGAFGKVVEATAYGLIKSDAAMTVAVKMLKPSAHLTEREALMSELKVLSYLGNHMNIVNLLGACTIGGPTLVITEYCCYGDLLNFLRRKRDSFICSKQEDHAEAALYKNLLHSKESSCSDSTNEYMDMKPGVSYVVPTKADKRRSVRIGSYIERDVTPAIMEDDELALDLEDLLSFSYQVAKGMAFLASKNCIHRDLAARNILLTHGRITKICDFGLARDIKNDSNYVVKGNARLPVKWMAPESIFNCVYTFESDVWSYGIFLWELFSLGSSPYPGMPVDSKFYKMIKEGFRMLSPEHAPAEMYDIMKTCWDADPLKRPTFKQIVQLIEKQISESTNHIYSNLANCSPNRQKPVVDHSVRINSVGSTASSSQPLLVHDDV
Assay [3] deals with T2, Tyrosine-protein kinase ITK/TSK (Homo sapiens) (UniProt Q08881).
T2 sequence (whole entry): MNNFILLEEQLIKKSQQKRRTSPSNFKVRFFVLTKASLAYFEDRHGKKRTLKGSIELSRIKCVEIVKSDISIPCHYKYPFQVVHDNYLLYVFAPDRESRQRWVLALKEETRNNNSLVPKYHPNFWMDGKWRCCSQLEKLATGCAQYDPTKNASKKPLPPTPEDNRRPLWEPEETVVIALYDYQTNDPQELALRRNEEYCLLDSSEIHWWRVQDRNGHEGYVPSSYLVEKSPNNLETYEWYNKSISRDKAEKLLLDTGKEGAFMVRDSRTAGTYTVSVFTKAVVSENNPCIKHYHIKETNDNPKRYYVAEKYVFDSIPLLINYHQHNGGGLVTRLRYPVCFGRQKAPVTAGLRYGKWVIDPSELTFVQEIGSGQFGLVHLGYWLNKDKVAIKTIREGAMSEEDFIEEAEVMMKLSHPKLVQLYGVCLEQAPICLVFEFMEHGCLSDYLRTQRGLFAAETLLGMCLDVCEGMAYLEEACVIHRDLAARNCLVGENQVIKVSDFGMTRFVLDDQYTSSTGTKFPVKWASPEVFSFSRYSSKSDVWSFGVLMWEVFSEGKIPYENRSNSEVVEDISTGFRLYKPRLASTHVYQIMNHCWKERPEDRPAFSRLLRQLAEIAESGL
Briefly: Inhibition of Itk at 0.1 uM; values are per cent of control.

The target in assay [4] is Mitogen-activated protein kinase 10 (Homo sapiens) (UniProt P53779). Briefly: Inhibition of JNK3 at 1 uM. The essentials: as §1
Chain of Mitogen-activated protein kinase 10 (Homo sapiens) (P53779 whole entry): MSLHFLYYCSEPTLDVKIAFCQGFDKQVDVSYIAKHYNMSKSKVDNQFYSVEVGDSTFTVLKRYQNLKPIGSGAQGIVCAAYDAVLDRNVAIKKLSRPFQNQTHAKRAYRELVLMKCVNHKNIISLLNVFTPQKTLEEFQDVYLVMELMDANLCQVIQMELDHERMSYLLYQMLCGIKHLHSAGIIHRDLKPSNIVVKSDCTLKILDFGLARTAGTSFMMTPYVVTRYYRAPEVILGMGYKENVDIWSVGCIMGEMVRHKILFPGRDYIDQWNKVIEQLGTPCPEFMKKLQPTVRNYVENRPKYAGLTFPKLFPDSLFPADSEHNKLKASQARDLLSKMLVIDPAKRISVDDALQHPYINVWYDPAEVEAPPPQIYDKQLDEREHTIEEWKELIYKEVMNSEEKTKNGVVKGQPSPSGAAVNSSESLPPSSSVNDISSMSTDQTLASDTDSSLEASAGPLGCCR
Assay [5] deals with Death-associated protein kinase 2 (Homo sapiens) (UniProt Q9UIK4). Nature of the assay: Inhibition of DAPK2 at 1 uM; values are per cent of control.
Chain of Death-associated protein kinase 2 (Homo sapiens) (Q9UIK4 whole entry, looked up): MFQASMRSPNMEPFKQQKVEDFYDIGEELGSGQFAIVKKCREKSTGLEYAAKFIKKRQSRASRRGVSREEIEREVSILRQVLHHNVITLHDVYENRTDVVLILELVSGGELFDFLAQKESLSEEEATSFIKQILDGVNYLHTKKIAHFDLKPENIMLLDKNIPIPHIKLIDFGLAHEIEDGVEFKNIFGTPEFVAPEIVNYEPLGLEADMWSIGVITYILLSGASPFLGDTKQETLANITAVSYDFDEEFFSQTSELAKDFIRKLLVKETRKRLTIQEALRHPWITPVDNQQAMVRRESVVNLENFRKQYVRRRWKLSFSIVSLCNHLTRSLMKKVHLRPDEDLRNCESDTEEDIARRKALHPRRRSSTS
Assay [6] deals with T3, Tyrosine-protein kinase JAK3 (Homo sapiens) (UniProt P52333).
T3 sequence (whole entry): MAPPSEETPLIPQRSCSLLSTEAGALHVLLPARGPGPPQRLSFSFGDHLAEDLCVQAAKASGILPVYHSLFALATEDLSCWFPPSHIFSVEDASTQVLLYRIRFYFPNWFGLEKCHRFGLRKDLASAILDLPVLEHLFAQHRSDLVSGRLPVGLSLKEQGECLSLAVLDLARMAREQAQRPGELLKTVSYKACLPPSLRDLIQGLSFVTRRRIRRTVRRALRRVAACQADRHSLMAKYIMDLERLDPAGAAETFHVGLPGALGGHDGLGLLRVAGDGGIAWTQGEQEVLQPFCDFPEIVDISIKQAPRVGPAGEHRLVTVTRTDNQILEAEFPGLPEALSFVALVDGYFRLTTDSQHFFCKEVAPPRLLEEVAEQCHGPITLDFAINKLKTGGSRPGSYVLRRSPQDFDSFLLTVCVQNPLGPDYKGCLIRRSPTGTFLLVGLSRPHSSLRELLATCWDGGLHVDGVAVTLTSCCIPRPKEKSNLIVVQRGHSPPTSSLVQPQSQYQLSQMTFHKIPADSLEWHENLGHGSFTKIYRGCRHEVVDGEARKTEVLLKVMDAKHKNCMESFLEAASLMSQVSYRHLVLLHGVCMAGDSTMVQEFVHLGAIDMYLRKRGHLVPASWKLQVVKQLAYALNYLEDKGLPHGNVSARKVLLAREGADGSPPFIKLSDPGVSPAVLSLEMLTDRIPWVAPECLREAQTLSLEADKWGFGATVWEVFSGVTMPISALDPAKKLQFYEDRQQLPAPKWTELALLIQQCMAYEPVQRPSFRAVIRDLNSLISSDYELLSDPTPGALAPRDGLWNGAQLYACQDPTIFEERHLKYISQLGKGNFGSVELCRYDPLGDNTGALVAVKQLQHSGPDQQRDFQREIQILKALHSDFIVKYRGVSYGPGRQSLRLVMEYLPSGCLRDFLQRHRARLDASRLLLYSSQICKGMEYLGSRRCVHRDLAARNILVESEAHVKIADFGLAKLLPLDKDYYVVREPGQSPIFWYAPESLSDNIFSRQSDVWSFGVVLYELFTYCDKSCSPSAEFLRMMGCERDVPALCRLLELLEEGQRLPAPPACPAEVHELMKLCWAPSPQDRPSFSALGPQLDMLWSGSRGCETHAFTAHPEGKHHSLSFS
Briefly: Inhibition of JAK3 at 0.1 uM; values are per cent of control.

The target in assay [7] is T4, Aurora kinase A (Homo sapiens) (UniProt O14965).
T4 sequence (whole entry): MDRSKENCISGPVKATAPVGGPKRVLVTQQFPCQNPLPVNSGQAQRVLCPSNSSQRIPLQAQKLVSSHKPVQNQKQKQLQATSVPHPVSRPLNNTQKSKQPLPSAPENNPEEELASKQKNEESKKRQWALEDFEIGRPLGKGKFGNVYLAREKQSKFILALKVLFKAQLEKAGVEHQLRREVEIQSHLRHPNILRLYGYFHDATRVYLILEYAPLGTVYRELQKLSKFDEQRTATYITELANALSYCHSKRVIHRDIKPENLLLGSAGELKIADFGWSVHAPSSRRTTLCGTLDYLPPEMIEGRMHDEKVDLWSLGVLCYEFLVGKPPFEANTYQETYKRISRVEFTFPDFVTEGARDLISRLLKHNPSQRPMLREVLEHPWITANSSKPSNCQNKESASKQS
Nature of the assay: Inhibition of aurora-A at 0.1 uM; values are per cent of control.

A word on the inhibition: it is the drop in the measured response relative to a control, in per cent. A lower inhibition goes with little suppression. In general, residual activity refers to the signal under treatment as a percentage of the control signal. Consider `Cc1ccc2cc(-c3n[nH]c4ccc(NC5CCNC5)cc34)[nH]c2c1` (centres undefined), for which the inhibition in assay [1] was found to be 0%; in assay [4] it was 36%. Further, the residual activity in assay [2] was 69%; in assay [3], 41%; in assay [5], 61%; in assay [6] it was 25%; in assay [7] it was 5%.

In the case of `Cc1ccc2cc(-c3n[nH]c4ccc(NC5CCN(Cc6ccccc6)CC5)cc34)[nH]c2c1`, the inhibition in assay [1] stood at 3%; in assay [4], 91%. Moreover, the residual activity in assay [2] was determined as 122%; in assay [3], 14%; in assay [5], 112%; in assay [6] it was 52%; in assay [7], 34%.

Values taken from ChEMBL document CHEMBL1681705, “Optimisation of ITK inhibitors through successive iterative design cycles” (Bioorg Med Chem Lett, 2011).
